Measurements collected from several papers.
Each line is one published result; the experiments were not run side by side.
Target: RAC-alpha serine/threonine-protein kinase (AKT1, Homo sapiens, UniProt P31749)

SMILES	assay	conditions	quantity	value
Cn1cc(-c2cc(F)cc(N3CCn4c(cc5c4CCCC5)C3=O)c2CO)cc(Nc2ccc(N3CCN(C4COC4)CC3)cn2)c1=O	enzyme activity, inhibitor	0.1 µM	inhibition	5%
Cn1cncc1[C@](O)(COc1ccc(C#N)cc1-c1ccc(OC(F)(F)F)cc1)c1ccc(C#N)cc1	cell-free assay, competition with immobilised ligand	1 µM	remaining binding	84%
CC(C)(C)c1cc(C=C(C#N)C#N)cc(Br)c1O	enzyme activity, inhibitor	0.5 µM	remaining activity	108%
O=C(NCc1ncc(C(F)(F)F)cc1Cl)c1ccc2c(c1)C1(CCS(=O)(=O)CC1)[C@H](C1CC1)N2S(=O)(=O)c1ccc(F)cc1	cell-free assay, competition with immobilised ligand	1 µM	remaining binding	96%
Nc1ncc(-c2nc(N3CCOCC3)nc(N3CCOCC3)n2)c(C(F)F)n1	binding, competition with immobilised ligand	10 µM	remaining binding	94%
COc1ncccc1-c1cnn2ccc(N3CCN(C(=O)OC(C)C)CC3)nc12	binding, competition with immobilised ligand	1 µM	remaining binding	100%
COc1cc(Nc2ncc(F)c(Nc3ccc4c(n3)NC(=O)C(C)(C)O4)n2)cc(OC)c1OC	binding, competition with immobilised ligand	10 µM	inhibition	0%
Cn1cc(-c2cccc(N3CCc4c(sc5c4CC(C)(C)C5)C3=O)c2CO)cc(Nc2ccncn2)c1=O	enzyme activity, inhibitor	1 µM	inhibition	4%
C#Cc1n[nH]c2c(-c3cn(C(C)c4ccccn4)c(=O)[nH]c3=O)cc(F)cc12 (stereo not drawn)	enzyme activity, inhibitor	1 µM	inhibition	3.7%
O=c1[nH]c2ccccc2n1C1CCN(Cc2ccc(-c3[nH]c4cc5ncnc5cc4nc3-c3ccccc3)cc2)CC1	cell-free assay	0.5 µM	remaining signal	114%
C#Cc1n[nH]c2c(-c3cn([C@@H](C)c4ccccc4)c(=O)[nH]c3=O)cc(F)cc12	enzyme activity, inhibitor	0.1 µM	inhibition	1.4%
Cc1nn(C)cc1-c1nc2c(N3CCN(Cc4ccc(Cl)cc4)CC3)c(Cl)cnc2[nH]1	binding, competition with immobilised ligand	1 µM	remaining binding	100%
